In ChEMBL document CHEMBL3351726 (J Med Chem, 2014):
pIC50: −log10 of the molar value. Calls of active or inactive are those of the source. The calls are words filed in the database; no cut-off is given here. Residues, ends and D or L forms follow the SMILES beside them.

Assays:
[1] = Retention time of the compound measured over 6 mins at flow rate of 0.5 mL/min by HPLC; assay type: physicochemical; settings: 0.1 h
[2] = Retention time of the compound measured over 30 mins at flow rate of 1 mL/min by HPLC; assay type: physicochemical; settings: 0.5 h
Outline: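 Reversed-phase analytical HPLC or LC−MS on a SymmetryShield RP18 column (5 μm, 4.6 × 150 mm). Gradient 10−60% B over 30 min at 1 mL/min; A = 0.1% TFA in water, B = 0.1% TFA in acetonitrile.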

[3] = biological target: T1, Sodium channel protein type 9 subunit alpha (Homo sapiens, UniProt Q15858); assay: Inhibition of human Nav1.7 expressed in HEK-293 cells at -130 to -110 mV holding potential by whole-cell voltage clamp analysis; assay type: cell-based, HEK293
Target sequence in this assay (Q15858 whole entry): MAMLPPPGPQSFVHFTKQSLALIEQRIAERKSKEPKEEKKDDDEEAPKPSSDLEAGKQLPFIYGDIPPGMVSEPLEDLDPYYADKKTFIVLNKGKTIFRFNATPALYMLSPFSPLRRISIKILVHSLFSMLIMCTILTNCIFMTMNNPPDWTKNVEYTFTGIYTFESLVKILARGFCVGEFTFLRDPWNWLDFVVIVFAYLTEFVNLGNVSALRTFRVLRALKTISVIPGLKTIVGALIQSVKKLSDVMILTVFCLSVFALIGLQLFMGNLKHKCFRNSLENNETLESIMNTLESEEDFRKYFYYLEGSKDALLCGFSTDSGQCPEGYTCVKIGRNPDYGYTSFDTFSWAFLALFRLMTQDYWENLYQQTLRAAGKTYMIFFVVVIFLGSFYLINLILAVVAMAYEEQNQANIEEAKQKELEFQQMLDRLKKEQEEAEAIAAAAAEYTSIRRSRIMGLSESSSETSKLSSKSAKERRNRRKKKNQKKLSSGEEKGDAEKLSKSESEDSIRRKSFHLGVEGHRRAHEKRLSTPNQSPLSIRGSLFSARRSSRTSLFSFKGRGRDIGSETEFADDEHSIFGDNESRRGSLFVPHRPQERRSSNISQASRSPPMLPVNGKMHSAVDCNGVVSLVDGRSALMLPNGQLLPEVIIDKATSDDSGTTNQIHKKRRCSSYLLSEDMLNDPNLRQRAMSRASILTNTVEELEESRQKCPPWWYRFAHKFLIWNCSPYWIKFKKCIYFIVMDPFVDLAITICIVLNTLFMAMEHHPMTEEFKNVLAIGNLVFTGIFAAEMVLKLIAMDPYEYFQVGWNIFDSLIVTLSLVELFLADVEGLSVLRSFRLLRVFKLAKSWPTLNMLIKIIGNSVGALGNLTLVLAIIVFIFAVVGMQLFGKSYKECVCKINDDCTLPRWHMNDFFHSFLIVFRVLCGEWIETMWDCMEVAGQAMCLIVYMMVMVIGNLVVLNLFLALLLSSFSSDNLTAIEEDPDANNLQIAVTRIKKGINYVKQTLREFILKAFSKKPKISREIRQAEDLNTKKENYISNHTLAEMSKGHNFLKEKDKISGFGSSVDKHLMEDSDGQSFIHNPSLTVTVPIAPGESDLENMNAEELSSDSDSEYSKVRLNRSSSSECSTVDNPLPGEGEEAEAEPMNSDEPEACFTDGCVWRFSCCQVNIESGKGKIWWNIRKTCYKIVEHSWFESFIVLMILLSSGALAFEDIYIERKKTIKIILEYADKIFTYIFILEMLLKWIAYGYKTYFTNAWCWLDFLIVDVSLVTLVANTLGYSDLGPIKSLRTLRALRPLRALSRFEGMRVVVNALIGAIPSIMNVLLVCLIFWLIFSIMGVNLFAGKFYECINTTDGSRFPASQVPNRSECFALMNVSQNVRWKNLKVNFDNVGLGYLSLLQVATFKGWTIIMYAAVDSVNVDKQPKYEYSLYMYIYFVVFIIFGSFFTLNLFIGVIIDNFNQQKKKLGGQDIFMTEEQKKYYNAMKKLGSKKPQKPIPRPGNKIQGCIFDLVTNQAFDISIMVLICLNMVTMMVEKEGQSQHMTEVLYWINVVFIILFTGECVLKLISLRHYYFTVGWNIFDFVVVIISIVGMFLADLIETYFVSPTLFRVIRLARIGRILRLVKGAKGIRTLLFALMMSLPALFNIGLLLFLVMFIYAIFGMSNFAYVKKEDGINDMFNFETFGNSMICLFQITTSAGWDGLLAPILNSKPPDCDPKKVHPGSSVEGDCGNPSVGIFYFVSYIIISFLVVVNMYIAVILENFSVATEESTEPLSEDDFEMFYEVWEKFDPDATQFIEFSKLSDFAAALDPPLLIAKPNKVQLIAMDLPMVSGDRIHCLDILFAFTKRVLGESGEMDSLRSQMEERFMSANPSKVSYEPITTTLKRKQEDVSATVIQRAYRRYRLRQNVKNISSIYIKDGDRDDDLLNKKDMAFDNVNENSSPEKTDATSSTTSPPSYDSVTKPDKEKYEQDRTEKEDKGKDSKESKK

[4] = tested on: HEK293; assay: Selectivity ratio of IC50 for rat Nav1.2 expressed in HEK-293 cells to IC50 for human Nav1.7 expressed in HEK-293 cells; assay type: cell-based
[5] = biological target: T1, Sodium channel protein type 9 subunit alpha; assay: Inhibition of human Nav1.7 expressed in HEK-293 cells assessed as inhibition of channel-mediated current at 1 nM followed by wash-out and compound treatment at 0.1 nM by time-course experiment relative to initial peak amplitude; assay type: cell-based; settings: HEK293
Outline: (§1)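 HEK-293 cells on poly-D-lysine-coated dishes in DMEM at 37 °C, 5% CO2; recorded 12−48 h after plating. Whole-cell voltage-clamp sodium currents under continuous perfusion with extracellular solution. Compounds applied via a gravity-driven superfusion pipette array with its outlet about 100 μm from the cell.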
Target sequence in this assay (Q15858 whole entry, looked up): as the sequence (Q15858 whole entry) above

[6] = biological target: T1, Sodium channel protein type 9 subunit alpha; assay: Inhibition of human Nav1.7 expressed in HEK-293 cells assessed as inhibition of channel-mediated current at 1 nM by time-course experiment; assay type: cell-based; settings: HEK293; outline: as §1
Target sequence in this assay (Q15858 whole entry, looked up): as the sequence (Q15858 whole entry) above

[7] = Retention time of the compound measured over 15 mins at flow rate of 1 mL/min by HPLC
[8] = biological target: T1, Sodium channel protein type 9 subunit alpha; assay: Inhibition of human Nav1.7 expressed in HEK-293 cells assessed as time for channel-mediated current inhibition at 2 nM by time-course experiment; assay type: cell-based; settings: HEK293; outline: as §1
Target sequence in this assay (Q15858 whole entry, looked up): as the sequence (Q15858 whole entry) above

Structure (SMILES)	Retention_time [1] [min]	Retention_time [2] [min]	pIC50 [3]	Ratio IC50 [4]	inhibition [5] [%]	inhibition [6]	Retention_time [7] [min]	TIME [8] [h]
COC(=O)[C@H](Cc1c[nH]c2ccccc12)NC(=O)[C@H](CC(C)C)NC(=O)[C@H](CCCCN)NC(=O)[C@H](CCCCN)NC(=O)[C@H](CCCCN)NC(=O)[C@@H]1CSSC[C@@H]2NC(=O)[C@H](CCCCN)NC(=O)[C@H](CCCNC(=N)N)NC(=O)[C@H](CCC(=O)O)NC(=O)[C@H](CO)NC(=O)[C@H](CC(=O)O)NC(=O)[C@@H]3CSSC[C@H](NC(=O)[C@H](C(C)C)NC(=O)[C@H](CCSC)NC(=O)CNC(=O)[C@H](CCC(=O)O)NC(=O)[C@H](CSSC[C@H](NC(=O)[C@@H](N)Cc4ccc(O)cc4)C(=O)N[C@@H](CCC(N)=O)C(=O)N[C@@H](CCCCN)C(=O)N[C@@H](Cc4c[nH]c5ccccc45)C(=O)N[C@@H](CCSC)C(=O)N[C@@H](Cc4c[nH]c5ccccc45)C(=O)N[C@@H]([C@@H](C)O)C(=O)N3)NC2=O)C(=O)N[C@@H](CCCNC(=N)N)C(=O)N[C@@H](CC(C)C)C(=O)N[C@@H](Cc2c[nH]c3ccccc23)C(=O)N1	2.93	13.17	9.22	5	–	–	–	–
CNC(=O)[C@H](Cc1c[nH]c2ccccc12)NC(=O)[C@H](CC(C)C)NC(=O)[C@H](CCCCN)NC(=O)[C@H](CCCCN)NC(=O)[C@H](CCCCN)NC(=O)[C@@H]1CSSC[C@@H]2NC(=O)[C@H](CCCCN)NC(=O)[C@H](CCCNC(=N)N)NC(=O)[C@H](CCC(=O)O)NC(=O)[C@H](CO)NC(=O)[C@H](CC(=O)O)NC(=O)[C@@H]3CSSC[C@H](NC(=O)[C@H](C(C)C)NC(=O)[C@H](CCSC)NC(=O)CNC(=O)[C@H](CCC(=O)O)NC(=O)[C@H](CSSC[C@H](NC(=O)[C@@H](N)Cc4ccc(O)cc4)C(=O)N[C@@H](CCC(N)=O)C(=O)N[C@@H](CCCCN)C(=O)N[C@@H](Cc4c[nH]c5ccccc45)C(=O)N[C@@H](CCSC)C(=O)N[C@@H](Cc4c[nH]c5ccccc45)C(=O)N[C@@H]([C@@H](C)O)C(=O)N3)NC2=O)C(=O)N[C@@H](CCCNC(=N)N)C(=O)N[C@@H](CC(C)C)C(=O)N[C@@H](Cc2c[nH]c3ccccc23)C(=O)N1	2.52	12.44	10.38	83	80	Active	–	–
CSCC[C@@H]1NC(=O)CNC(=O)[C@H](CCC(=O)O)NC(=O)[C@@H]2CSSC[C@H](NC(=O)[C@@H](N)Cc3ccc(O)cc3)C(=O)N[C@@H](CCC(N)=O)C(=O)N[C@@H](CCCCN)C(=O)N[C@@H](Cc3c[nH]c4ccccc34)C(=O)N[C@@H](CCSC)C(=O)N[C@@H](Cc3c[nH]c4ccccc34)C(=O)N[C@@H]([C@@H](C)O)C(=O)N[C@H]3CSSC[C@H](NC(=O)[C@H](C(C)C)NC1=O)C(=O)N[C@@H](CCCNC(=N)N)C(=O)N[C@@H](CC(C)C)C(=O)N[C@@H](Cc1c[nH]c4ccccc14)C(=O)N[C@H](C(=O)N[C@@H](CCCCN)C(=O)N[C@@H](CCCCN)C(=O)N[C@@H](CCCCN)C(=O)N[C@@H](CC(C)C)C(=O)N[C@@H](Cc1c[nH]c4ccccc14)C(=O)Nc1ccccc1)CSSC[C@H](NC(=O)[C@H](CCCCN)NC(=O)[C@H](CCCNC(=N)N)NC(=O)[C@H](CCC(=O)O)NC(=O)[C@H](CO)NC(=O)[C@H](CC(=O)O)NC3=O)C(=O)N2	2.57	14.13	9.10	4	–	–	–	–
[H][C@]12CSSC[C@@H](C(=O)N[C@@H](CCCCN)C(=O)N[C@@H](CCCCN)C(=O)N[C@@H](CC(C)C)C(=O)N[C@@H](Cc3c[nH]c4ccccc34)C(=O)O)NC(=O)[C@H](Cc3c[nH]c4ccccc34)NC(=O)[C@H](CC(C)C)NC(=O)[C@H](CCCNC(=N)N)NC(=O)[C@]3([H])CSSC[C@]([H])(NC(=O)[C@]([H])([C@@H](C)O)NC(=O)[C@H](Cc4c[nH]c5ccccc45)NC(=O)[C@H](CCSC)NC(=O)[C@H](Cc4c[nH]c5ccccc45)NC(=O)[C@H](CCCCN)NC(=O)[C@H](CCC(N)=O)NC(=O)[C@@H](NC(=O)[C@@H](N)Cc4ccc(O)cc4)CSSC[C@]([H])(NC1=O)C(=O)N[C@@H](CCC(=O)O)C(=O)NCC(=O)N[C@@H](CC(C)C)C(=O)N[C@@H](C(C)C)C(=O)N3)C(=O)N[C@@H](CC(=O)O)C(=O)N[C@@H](CO)C(=O)N[C@@H](C)C(=O)N[C@@H](CCCNC(=N)N)C(=O)N[C@@H](CCCCN)C(=O)N2 (HELM PEPTIDE1{Y.C.Q.K.W.M.W.T.C.D.S.A.R.K.C.C.E.G.L.V.C.R.L.W.C.K.K.L.W}$PEPTIDE1,PEPTIDE1,2:R3-16:R3|PEPTIDE1,PEPTIDE1,9:R3-21:R3|PEPTIDE1,PEPTIDE1,15:R3-25:R3$$$V2.0)	–	15.35	7.17	1	–	–	9.25	–
CSCC[C@@H]1NC(=O)CNC(=O)[C@H](CCC(=O)O)NC(=O)[C@@H]2CSSC[C@H](NC(=O)[C@@H](N)Cc3ccc(O)cc3)C(=O)N[C@@H](CCC(N)=O)C(=O)N[C@@H](CCCCN)C(=O)N[C@@H](Cc3c[nH]c4ccccc34)C(=O)N[C@@H](CCSC)C(=O)N[C@@H](Cc3c[nH]c4ccccc34)C(=O)N[C@@H]([C@@H](C)O)C(=O)N[C@H]3CSSC[C@H](NC(=O)[C@H](C(C)C)NC1=O)C(=O)N[C@@H](CCCNC(=N)N)C(=O)N[C@@H](CC(C)C)C(=O)N[C@@H](Cc1c[nH]c4ccccc14)C(=O)N[C@H](C(=O)N[C@@H](CCCCN)C(=O)N[C@@H](CCCCN)C(=O)N[C@@H](CCCCN)C(=O)N[C@@H](CC(C)C)C(=O)N[C@@H](Cc1c[nH]c4ccccc14)C(=O)O)CSSC[C@H](NC(=O)[C@H](CCCCN)NC(=O)[C@H](CCCNC(=N)N)NC(=O)[C@H](C)NC(=O)[C@H](CO)NC(=O)[C@H](CC(=O)O)NC3=O)C(=O)N2	–	14.54	–	40	–	–	9.29	0.0606
